Values after ≈ are worked out from the molar mass of the structure shown.
Key:
[1] = Stability of the compound in human plasma assessed as parent compound remaining measured after 3 hrs; type: ADME, cell-free; settings: read-out: Stability
Method in brief: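 Compound incubated in human plasma for 3 h; stability expressed as percent remaining intact.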

[2] = target: Platelet-derived growth factor receptor beta (Homo sapiens, UniProt P09619); assay: Binding affinity to wild-type human partial length PDGFRB (V582 to Y1009 residues) expressed in bacterial expression system at 1 uM by Kinomescan method relative to control
Chain of Platelet-derived growth factor receptor beta (P09619 whole entry, the tested form may be a part): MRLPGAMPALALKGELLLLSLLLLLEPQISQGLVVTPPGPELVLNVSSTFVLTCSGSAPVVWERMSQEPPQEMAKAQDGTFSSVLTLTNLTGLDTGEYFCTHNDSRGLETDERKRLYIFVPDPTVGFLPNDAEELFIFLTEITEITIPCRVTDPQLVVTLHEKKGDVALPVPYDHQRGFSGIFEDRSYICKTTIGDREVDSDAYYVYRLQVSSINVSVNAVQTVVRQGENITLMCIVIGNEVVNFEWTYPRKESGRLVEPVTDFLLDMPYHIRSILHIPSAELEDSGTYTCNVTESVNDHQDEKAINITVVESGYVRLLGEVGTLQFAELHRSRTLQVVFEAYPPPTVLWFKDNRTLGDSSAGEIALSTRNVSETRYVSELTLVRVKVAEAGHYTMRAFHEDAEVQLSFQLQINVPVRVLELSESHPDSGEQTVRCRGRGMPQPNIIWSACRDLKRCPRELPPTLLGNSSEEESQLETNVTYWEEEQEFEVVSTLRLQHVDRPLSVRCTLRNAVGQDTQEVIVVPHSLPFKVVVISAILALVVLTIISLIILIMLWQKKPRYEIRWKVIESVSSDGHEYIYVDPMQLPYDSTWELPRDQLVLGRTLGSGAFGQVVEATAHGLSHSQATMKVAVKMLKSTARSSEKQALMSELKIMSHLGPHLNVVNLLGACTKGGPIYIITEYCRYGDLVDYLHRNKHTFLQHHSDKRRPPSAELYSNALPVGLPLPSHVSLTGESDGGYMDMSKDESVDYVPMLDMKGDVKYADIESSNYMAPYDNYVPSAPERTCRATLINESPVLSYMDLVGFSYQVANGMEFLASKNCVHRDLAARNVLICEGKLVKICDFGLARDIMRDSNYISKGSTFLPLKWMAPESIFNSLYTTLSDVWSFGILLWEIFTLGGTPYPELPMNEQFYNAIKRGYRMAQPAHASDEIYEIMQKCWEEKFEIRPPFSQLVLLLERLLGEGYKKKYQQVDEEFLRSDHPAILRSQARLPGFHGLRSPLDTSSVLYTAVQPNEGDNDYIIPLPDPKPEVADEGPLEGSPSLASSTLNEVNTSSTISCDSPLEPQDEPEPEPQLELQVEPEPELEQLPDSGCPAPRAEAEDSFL
Method in brief: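 KINOMEscan competition binding panel of about 456 kinases, compound tested at 1 μM. Activity is given as % of control = [(test signal − positive control signal)/(negative control signal − positive control signal)] × 100.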

Cytochrome P450 3A4 = Cytochrome P450 3A4 (Homo sapiens, UniProt P08684); assay: Time dependent inhibition of CYP3A4 in human liver microsomes assessed as inactivation rate constant at 10 uM using midazolam as substrate incubated prior to substrate addition and measured after 6 mins in presence of NADPH; type: ADME; settings: 0.1 h
Chain of Cytochrome P450 3A4 (P08684 whole entry): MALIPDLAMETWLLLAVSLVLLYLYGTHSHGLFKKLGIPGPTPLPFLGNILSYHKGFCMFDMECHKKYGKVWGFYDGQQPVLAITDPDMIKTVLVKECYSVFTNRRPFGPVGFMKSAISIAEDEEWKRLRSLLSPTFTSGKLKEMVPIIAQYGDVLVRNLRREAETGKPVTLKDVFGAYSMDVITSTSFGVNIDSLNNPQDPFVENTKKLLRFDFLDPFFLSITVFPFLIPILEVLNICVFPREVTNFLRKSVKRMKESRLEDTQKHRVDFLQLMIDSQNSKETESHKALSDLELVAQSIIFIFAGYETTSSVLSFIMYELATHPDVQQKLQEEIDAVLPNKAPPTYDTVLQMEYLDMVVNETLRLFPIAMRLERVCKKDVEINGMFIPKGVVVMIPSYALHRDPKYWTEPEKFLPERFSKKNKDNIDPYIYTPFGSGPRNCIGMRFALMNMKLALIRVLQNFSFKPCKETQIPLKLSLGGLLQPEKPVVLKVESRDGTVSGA
Method in brief: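 Human liver microsomes (0.5 mg/mL) preincubated with test compound at 10 µM and 1 mM NADPH in phosphate buffer at 37 °C for 0, 5, 15 and 30 min. Mixture then diluted 20-fold and incubated with midazolam (20 µM) at 37 °C for 6 min to measure residual CYP3A4 activity. kobs taken as the initial rate of decline of activity versus preincubation time.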

[3] = AUC (0 to 24 hrs) in nude rat xenografted with human Calu6 cells harboring KRAS Q61K mutant at 35 mg/kg, po administered daily for 18 days starting from day 13 post tumor implantation and measured on day 31; type: ADME, organism-based; design: dose 35 mg/kg, time < 24 hr, route oral; settings: in vivo
Method in brief: (§1)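 Nude rats carrying Calu-6 (KRAS Q61K) NSCLC xenografts were dosed p.o. once daily at 15, 35, 75 or 150 mg/kg from day 13 to day 31 after implant. Plasma was collected after the last dose and drug concentration was measured. AUC and Cmax were calculated per dose on day 31.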

[4] = AUC (0 to 24 hrs) in nude rat xenografted with human Calu6 cells harboring KRAS Q61K mutant at 150 mg/kg, po administered daily for 18 days starting from day 13 post tumor implantation and measured on day 31; type: ADME, organism-based; design: dose 150 mg/kg, time < 24 hr, route oral; settings: in vivo; method in brief: as §1
[5] = Distribution coefficient, log D of compound at pH 6.5; type: physicochemical; settings: octanol/water
[6] = target: T1, Serine/threonine-protein kinase B-raf (Homo sapiens, UniProt P15056); assay: Binding affinity to wild-type human partial length BRAF (S429 to E741 residues) expressed in mammalian expression system by Kinomescan method
T1 sequence (P15056 whole entry, the tested form may be a part): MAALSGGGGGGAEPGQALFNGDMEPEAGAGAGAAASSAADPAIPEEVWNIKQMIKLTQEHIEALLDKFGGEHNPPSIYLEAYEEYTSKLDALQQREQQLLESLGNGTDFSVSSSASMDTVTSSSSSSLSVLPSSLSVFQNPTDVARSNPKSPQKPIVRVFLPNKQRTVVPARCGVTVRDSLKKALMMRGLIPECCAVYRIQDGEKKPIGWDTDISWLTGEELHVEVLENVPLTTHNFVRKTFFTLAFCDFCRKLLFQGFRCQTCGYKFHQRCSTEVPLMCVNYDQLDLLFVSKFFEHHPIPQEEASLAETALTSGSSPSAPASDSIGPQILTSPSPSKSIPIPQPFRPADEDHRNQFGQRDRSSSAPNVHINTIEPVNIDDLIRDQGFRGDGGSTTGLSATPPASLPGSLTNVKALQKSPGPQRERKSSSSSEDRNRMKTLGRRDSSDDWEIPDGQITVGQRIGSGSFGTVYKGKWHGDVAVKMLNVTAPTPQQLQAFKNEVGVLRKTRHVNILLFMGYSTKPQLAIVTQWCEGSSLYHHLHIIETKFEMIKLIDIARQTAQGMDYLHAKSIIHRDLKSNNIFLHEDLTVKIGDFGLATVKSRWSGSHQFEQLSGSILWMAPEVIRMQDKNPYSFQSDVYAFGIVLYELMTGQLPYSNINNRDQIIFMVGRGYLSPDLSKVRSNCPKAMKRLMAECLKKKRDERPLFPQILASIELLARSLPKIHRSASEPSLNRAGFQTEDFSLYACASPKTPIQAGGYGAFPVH

[7] = target: T1, Serine/threonine-protein kinase B-raf; assay: Binding affinity to wild-type human partial length BRAF (S429 to E741 residues) expressed in mammalian expression system at 1 uM by Kinomescan method relative to control
[8] = Intrinsic clearance in human liver microsomes; type: ADME, Microsome; settings: read-out: CLH
[9] = Tmax in nude rat xenografted with human Calu6 cells harboring KRAS Q61K mutant at 15 mg/kg, po administered daily for 18 days starting from day 13 post tumor implantation and measured on day 31; type: ADME, organism-based; settings: in vivo
Method in brief: (§2)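 Calu-6 xenograft nude rats were dosed orally once daily at 15, 35, 75 or 150 mg/kg from day 13 after implantation to day 31. Plasma was collected after the last dose on day 31, drug concentrations were measured, and PK parameters including AUC were calculated for each dose.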

Calu-6 [10] = assay: Antiproliferative activity against human Calu6 cells harboring KRAS Q61K mutant assessed as reduction in cell viability after 72 hrs by CellTiter-Glo assay; type: functional, cell-based; settings: Calu-6, 72 h
[11] = AUC (infinity) in rat at 4 mg/kg, po; type: ADME, organism-based; design: dose 4 mg/kg, route oral, time infinity; settings: in vivo
[12] = Volume of distribution at steady state in dog at 0.2 mg/kg, iv or 0.4 mg/kg, po; type: ADME, organism-based, Canis lupus familiaris; settings: in vivo, read-out: Vdss
[13] = Cmax in rat at 4 mg/kg, po; type: ADME, organism-based; design: dose 4 mg/kg, route oral; settings: in vivo
[14] = Clearance in dog at 0.2 mg/kg, iv or 0.4 mg/kg, po; type: ADME, organism-based, Canis lupus familiaris; settings: in vivo
[15] = Tmax in nude rat xenografted with human Calu6 cells harboring KRAS Q61K mutant at 75 mg/kg, po administered daily for 18 days starting from day 13 post tumor implantation and measured on day 31; type: ADME, organism-based; settings: in vivo; method in brief: as §2
[16] = Clearance in rat at 2 mg/kg, iv or 4 mg/kg, po; type: ADME, organism-based; settings: in vivo
[17] = Cmax in nude rat xenografted with human Calu6 cells harboring KRAS Q61K mutant at 35 mg/kg, po administered daily for 18 days starting from day 13 post tumor implantation and measured on day 31; type: ADME, organism-based; design: dose 35 mg/kg, route oral; settings: in vivo; method in brief: as §1
[18] = Cmax in nude rat xenografted with human Calu6 cells harboring KRAS Q61K mutant at 15 mg/kg, po administered daily for 18 days starting from day 13 post tumor implantation and measured on day 31; type: ADME, organism-based; design: dose 15 mg/kg, route oral; settings: in vivo; method in brief: as §1
[19] = target: T1, Serine/threonine-protein kinase B-raf; assay: Inhibition of full-length BRAF (unknown origin)
[20] = Toxicity in human Calu6 cells harboring KRAS Q61K mutant xenografted nude rat assessed as change in body weight at 15 to 150 mg/kg, po administered daily for 18 days starting from day 13 post tumor implantation and measured during compound dosing; type: organism-based; settings: in vivo, 432 h
Method in brief: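 Nude rats bearing Calu-6 (KRAS Q61K) NSCLC xenografts were dosed orally once daily with vehicle or 15, 35, 75 or 150 mg/kg. Dosing ran from day 13 after implantation until day 31. Body weight was tracked and expressed as percent change from initial for each treatment group versus the vehicle control.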

[21] = Lipophilicity, log P of the compound at pH 6.5; type: physicochemical; settings: buffer
Calu-6 [22] = assay: Antitumor activity against human Calu6 cells harboring KRAS Q61K mutant xenografted in nude rat assessed as tumor regression at 150 mg/kg, po administered daily for 18 days starting from day 13 post tumor implantation and measured on day 31 relative to control; type: functional
Method in brief: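 Nude rats bearing Calu-6 (KRAS Q61K) human NSCLC xenografts received vehicle or drug p.o. daily at 15, 35, 75 or 150 mg/kg. Dosing began 13 days after tumor implantation and ran to day 31, i.e. 18 days of treatment. Tumor volumes were read out as %T/C or % regression versus vehicle on day 31. Body weight was also tracked.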

[23] = AUC (0 to 24 hrs) in nude rat xenografted with human Calu6 cells harboring KRAS Q61K mutant at 15 mg/kg, po administered daily for 18 days starting from day 13 post tumor implantation and measured on day 31; type: ADME, organism-based; design: dose 15 mg/kg, time < 24 hr, route oral; settings: in vivo; method in brief: as §1
[24] = Solubility of compound in pH 6.8 Cl-free PBS buffer by shake-flask assay; type: physicochemical
Method in brief: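 Shake-flask solubility measured in chloride-free PBS at pH 6.8.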

Which remaining at 3 h [1] does the source give for `Cc1ccc(NC(=O)c2ccnc(C(F)(F)F)c2)cc1-c1cc(OCCO)nc(N2CCOCC2)c1` [NAPORAFENIB] here?
The remaining at 3 h was > 90%.

What about the Activity [2] of the same compound?
Its Activity is > 99%.

And the K (Cytochrome P450 3A4)?
Its K is 0.01 min⁻¹.

And the AUC at 24 h [3]?
Its AUC at 24 h is 25.2 µM·h.

And the AUC at 24 h [4]?
The AUC at 24 h was 217 µM·h.

And the logD [5]?
The logD was > 4.

What about the Kd [6] of the same compound?
Its Kd is 1.3 nM.

And the Activity [7]?
The Activity was > 98%.

What about the microsomal CLint [8] of the same compound?
The microsomal CLint was 13.5 µL/min/mg.

And the Tmax [9]?
The Tmax was 3 h.

And the EC50 (Calu-6 [10])?
The EC50 was 280 to 470 nM.

And the AUC(0-inf) [11]?
The AUC(0-inf) was 1.8 µM·h.

And the Vd [12]?
The Vd was 1.7 L/kg.

And the Cmax [13]?
The Cmax was 500 nM.

What about the clearance [14] of the same compound?
Its clearance is 3.5 mL/min/kg.

And the Tmax [15]?
The Tmax was 2 h.

And the clearance [16]?
The clearance was 31 mL/min/kg.

What about the Cmax [17] of the same compound?
The Cmax was 2350 nM.

What about the Cmax [18] of the same compound?
The Cmax was 878 nM.

What about the IC50 [19] of the same compound?
Its IC50 is 0.4 nM.

And the Activity [20]?
Its Activity is “Non-Toxic”.

And the logD [21]?
Its logD is > 3.

What about the Activity (Calu-6 [22]) of the same compound?
Its Activity is 56%.

What about the AUC at 24 h [23] of the same compound?
Its AUC at 24 h is 7.91 µM·h.

What about the solubility thermodynamic [24] of the same compound?
The solubility thermodynamic was 20 µM (≈ 10 µg/mL).
